This passage reports yeast fitness results from the RNAGym collection of RNA variant scans (doi:10.1126/science.aae0568).

To fix the notation:
B1: tRNA (parent)
chain: GUUCCGUUGGCGUAAUGGUAACGCGUCUCCCUCCUAAGGAGAAGACUGCGGGUUCGAGUCCCGUACGGAACG

This sample holds only a part of the variants without activity.

Variants of B1 are the subject of the data set. The data set can be described thus: yeast fitness relative to wild type (ratio to wild type); higher = fitter; tRNA-Arg(CCU), competitive growth, 37 C, YPD. In outline: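 Changes in genotype frequencies gave Darwinian fitness relative to wild type. Frequencies were read by 100-nucleotide paired-end sequencing of gene amplicons before and after pooled Saccharomyces cerevisiae strains, carrying tRNA-Arg(CCU) gene variants at the native locus, were competed in YPD at 37°C for 24 hours in six replicates. A genotype was kept only with ≥ 100 starting reads, and estimates < 0.5 were set to 0.5.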
Turning to GUUCCGUUGGCGUAAUGAUAACGCGUCUCCCUCUUAAGGAGACGACUGCGGGGUCGAGUCCCGUACGCAACG [G18A C34U A43C U53G G68C], the yeast fitness was no more than 0.5.
Consider GUUCCGUUGGCGUAAUCGUAACGCGUCUCCCUCCUAAGGAGAAGACUGCGGGUUCCACUCCCGUACGGAACG [G17C G56C G58C], for which the yeast fitness was no more than 0.5.
For GUUCAGUUGGCGUAAUGGUAACGCGUCCCCCUCCUAAGGAGAAGACUGCGGGUUCGAGUCCCCUACGGAACG [C5A U28C G63C] the value was 0.534; for GUUCAGUUGGCGUACAGGUAACGCGUCUCCGUCUUAAGGAGAAGACUGCGGGUUCGAGUCCCGUACGGUACG [C5A A15C U16A C31G C34U A69U], no more than 0.5.
For GUUCCGUUGACGUAAUGGUAACGCGUCUCCUUCCUAGGGAGAAGACUGCGGGUUCGAGUCCCGUACGGAACG [G10A C31U A37G] the value was 0.796; for GUUCCGUUAGCGUAAUGGUAACGUGUCUCCCUCCUAAGGAGAAGACUGCGGGUUCGACUCCCGUACCGAACG [G9A C24U G58C G67C], no more than 0.5.
For GUUCCGAUGGCGUAAUGGUAACGCGUCUCCCGCCAAAGGAGAAGACUGCGGGUUCGAGUCCCGUACGGAACG [U7A U32G U35A], the yeast fitness was no more than 0.5.
In the case of GUUCCGUUGGCGCAAUGGUAACGCGUCUCCCUCCUAAGGAGAACACUGCGGGUUCGAAUCCCGUACGGAACG [U13C G44C G58A], the yeast fitness was found to be 0.927.
For the variant GUUCCGUUGGCGUUAUGGUAACACGUAUCCCUCCUAAGGAGAAGACUGCGGGUUCGACUCUCGUACGGAACG [A14U G23A C27A G58C C61U], the yeast fitness is no more than 0.5.
For GUUCCGUUGGCGUAAUGGAAACGCGUCUCCCUCCUGAGGAGAAGACUGCUGGUUCGAGACCCGUACGGAACG [U19A A36G G50U U59A] the value was no more than 0.5; for GUUCCGUUGGCGUAAUGGUAACGCGUCGCCCUCCUAAGGUGAAGACUGCGGGUUCGAGUCCCGUACGGCACG [U28G A40U A69C], 0.629.
As to GUUCCGUUGGCGUAAUGGUAACGCGUCUGCCUCCUAAGGAGAAGACUGCGGGUUCAAGUCACGUACGGAACG [C29G G56A C61A], the yeast fitness was found to be 0.547.
For GUUCCGUUGGCGUAAUGCUAACGCGUCUCCCUCCUAAGGAGACGACUGCGGAUUCGAGUCCCGUACGGAACG [G18C A43C G52A] the value was 0.502; for GUUCCGUUGGCGUAAUGGUAACGCGUCUCCCUCCUAAGGAGAAGACUGCGGGUUCGAGUGCCGCACGGAACG [C60G U64C], 0.568.
The result for GUUCCGUUGGCGUAAUGGUAACGCGUCUCCCUCCUAAGGAGAAGACUGCAGGUUCGAGUCCCGUACGGAUCG [G50A A70U] reads 0.805; that for GUUCCGUUGGCGUAACGGUACCGCGUCUCCAUCCUAGGGAGAAGACUGCGGGUUAGAGUCCCGUACGGAACG [U16C A21C C31A A37G C55A], no more than 0.5; that for GUUGCGUUGGCGUAAUGGUUACGCGUCUCCCUCCUAAGGAGAAGACUGCGGGUUCGUGUCCCGUACGGAACG [C4G A20U A57U], no more than 0.5.
For GGUCCGUUGGCGUAAUGGUAACGCGUCUCCCUCCUAAGGAGAAGUCUGCGGGUUCGAGUUCCGUACGGAACG [U2G A45U C60U] the value was 0.549; for GUUACGUUGGCGUAAUGGUAACGCGGCUCCCUCCUAAGGAGAACACUGCGGGUUCGAAUCCCGUACGGAACG [C4A U26G G44C G58A], 0.535; for GCUCCGUUGGCGUAAUGGUAACGCGUCUCCCUCCUAAGGAGAAGACUACGGGUUCGAGUCCCGUAUGGAACG [U2C G48A C66U], 0.681.
In the case of GUUCCGUUGGCGUAGUGGUAACGCGUCUCCCUCCUAAGGAGAAGACUCCGGGUUCGUGUCCCGUACGGAACG [A15G G48C A57U], the yeast fitness was 0.511.
The result for GUUCCGUUGGCGUAAUGGUAACGCGUCUCUCUCCUAAGGAGAGGACUGCGGGUUCGAGUCCCGUACGGAACG [C30U A43G] reads 0.647; that for GUUCCGUUGGCGUAAUGGUAACGUGUCUCCCUCCUAAGGAGAAGGCUGCGGGUUCGAGUCCCGUGCGGAACG [C24U A45G A65G], 0.757; that for GUUCCGUUGGCGUACUGGUACCGCGUCUCCCUCCUAACGAGAAGACUGCGGGUUCGAGUCCCCUACGGAUCG [A15C A21C G38C G63C A70U], 0.513.
For GUUCCGUUGGCGUAAUGGUAAUGCGUCUCCCUCUUAAGGAGAAGACUGCGGGUUCGAGUGCCGUACGGGACG [C22U C34U C60G A69G] the value was 0.58; for GUUCCGCUGGCGUAGUGGUAACGCGUCUCCCUCCUAAGGAGAAGACUGCGCGUUCGUGUCCCGUACGGAACG [U7C A15G G51C A57U], no more than 0.5.
For GUUCCGUUGGCGUAAUGGUAACGCGUCUCCCUCCUAAGGAGAAGACCGCGGGUUCGAAUCCCGUACGGAACG [U47C G58A] the value was 0.986; for GUUGCGUUCGCGUAAUGGUAACGCGUCUCCCUCCUAAGGAAAAGACUGCGGGUUUGAGACCCGUACGGAUCG [C4G G9C G41A C55U U59A A70U], 0.545; for GUUCCCUUGGCGUAAUGGUAACGCGUCUCCCUCCUAAGGACAAGACUGGGGGUUCGAGUCCCGUACGGAACG [G6C G41C C49G], 0.544.
For GUUCCGUUGGCGUCAUGGUAACGCGUCUCCCUCAUAACGAGAAGACUGCGGGUUCGAGUCCCGUACGGAACG [A14C C34A G38C], the yeast fitness was no more than 0.5.
For GUUCCGUCGGCGUAAUGGUAACGCGUCUCCCUCCUAAGGAGAAGACUGCGGGUUCUAGUCCCGUACGGAACG [U8C G56U] the value was 0.755.
The result for GUUCCGUUGGCGGAAUGGUAACGCGUCUCCCUCCUAAGGAGAAGACUGCGGGUUCGAGUCCCGUACCGAACG [U13G G67C] reads 0.777; that for GUUCCGUUGGUGUAAUGGUAACGAGUCUCCCUCCUAAGGAGAAGACUGCGGGUUCGAGUCCCGUACGGAUCG [C11U C24A A70U], no more than 0.5.
The result for GUUCCGUUGGCGUAAUGGUAACGCGUCUACCUGCUAAGGAGAAGACUGCGGGUUCGAGUCUCGUACGGAACG [C29A C33G C61U] reads 0.619.
Regarding GUUCAGUUGGCGUAAUGGUAACGCGUCUCCCCCCUAAGGAGAAGACUGCGGGUUCGAGUUGCGUACGGAACG [C5A U32C C60U C61G], the yeast fitness is no more than 0.5.
For GUUCAGUUGGCGUAAUGGUGACGUGUCUCCCUCCUAACGAGAAGACUGCGGGUUCCAGUCCCGUACGGAACG [C5A A20G C24U G38C G56C] the value was no more than 0.5.
The result for GUUCUGUUGGCGUAAUGGUAACGCGUCUCCCUCCUAAGGAGAAGACUGCGAGUUCGUGUCCCGUACGGAACG [C5U G51A A57U] reads no more than 0.5.
